Sampled rows, rich in hits. Any-hit rate of the full collection: about 4.5%.
OX1R antag-1: antagonists of human orexin 1 receptor; CHO/OX1R cells, Fluo-8 calcium fluorescence, orexin A; O43613; hit rate 0.43% among 330,000; AID 434989; inhibition, % at 5 µM;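 active = inhibition above its plate's threshold, mean inhibition of all tested compounds on the plate plus 3 SD, cut at about 37% in these data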
GPR7 antagonist: human neuropeptides B/W receptor 1 antagonism. P48145. GPR7-expressing cells, fluorescence antagonist assay. inhibition, % at 4.4 µM. hit rate 1.1% among 290,000; in the data active = inhibition above about 16%, passing the limit was not always enough;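 also: cells stimulated with the agonist NPW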
Target sequence (P48145 whole entry, looked up): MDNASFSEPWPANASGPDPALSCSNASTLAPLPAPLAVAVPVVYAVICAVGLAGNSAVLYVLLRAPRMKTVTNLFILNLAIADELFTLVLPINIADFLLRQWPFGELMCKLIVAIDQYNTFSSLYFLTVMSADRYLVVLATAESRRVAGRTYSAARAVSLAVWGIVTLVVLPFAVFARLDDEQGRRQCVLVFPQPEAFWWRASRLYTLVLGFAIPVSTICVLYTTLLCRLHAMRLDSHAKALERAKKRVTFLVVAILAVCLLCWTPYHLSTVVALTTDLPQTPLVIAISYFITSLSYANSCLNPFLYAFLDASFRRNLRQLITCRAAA
TAAR1 ag: human TAAR1 agonism; Q96RJ0; activation, % at 3 µM; hit rate 0.99% among 360,000; CHO RD-HGA16 TAAR1, Fluo-8 calcium fluorescence; vehicle wells 0%, saturating PEA agonist 100%;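 active = activation above the mean activation of all test compounds in the run plus 3 SD, cut at about 38% in these data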
Target sequence (Q96RJ0 whole entry, looked up): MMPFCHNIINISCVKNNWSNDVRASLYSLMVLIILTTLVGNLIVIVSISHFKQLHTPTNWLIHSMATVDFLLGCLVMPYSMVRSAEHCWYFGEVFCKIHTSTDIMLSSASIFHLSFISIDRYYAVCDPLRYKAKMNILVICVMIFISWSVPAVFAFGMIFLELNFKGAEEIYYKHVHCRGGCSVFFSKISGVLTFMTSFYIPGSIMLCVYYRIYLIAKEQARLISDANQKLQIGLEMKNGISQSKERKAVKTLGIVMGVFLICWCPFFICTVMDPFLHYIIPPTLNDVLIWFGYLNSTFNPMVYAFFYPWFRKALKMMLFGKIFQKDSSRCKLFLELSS
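System: CHO-derived RD-HGA16 cells with stable Gα16 and human TAAR1 / Times: 17-24 h plating, Fluo-8 75 min 37 °C, 30 min RT / Technique: calcium-sensitive Fluo-8 signal, excitation 470-495, emission 515-575 nm / Measure: % activation relative to PEA EC100 response / Benchmarks: DMSO and PEA EC100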
OX1R antag-2: blocks the human orexin 1 receptor | O43613 | OX1R-expressing cells, FRET antagonist read-out | inhibition, % at 6.6 µM | hit rate 1.8% among 330,000; in the data active = inhibition mostly above about 38%, no sharp cut-off; inactive = mostly below about 40%
TAAR1 antag: antagonists of human TAAR1; CHO RD-HGA16 TAAR1, Fluo-8 calcium fluorescence, antagonist; inhibition, % at 3 µM; hit rate 1.5% among 360,000;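 active = inhibition above a per-plate cutoff, the mean inhibition of test compounds on that plate plus 3 SD, cut at about 49% in these data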
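Assay system: RD-HGA16 CHO cells with stable hTAAR1 and Gα16 / Reagent: EC80 β-phenethylamine stimulus / Doses: 3 µM, single point / Timing: dye loading 75 min at 37 °C, then 30 min room temperature / Measured by: Fluo-8 intracellular calcium dye fluorescence, real-time kinetic reads / Controls: vehicle wells and EC80 agonist wells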
CHO parental Ca: counter-screen for OX1R antagonists: effect in parental CHO cells. parental CHO-K1, ATP-induced calcium, Fluo-8 fluorescence. inhibition, % at 5.6 µM. hit rate 0.63% among 330,000. AID 463079;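 active = inhibition above that plate's mean sample inhibition plus 3 SD, cut at about 26% in these data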
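Test system: untransfected parental CHO cell line; also added: ATP stimulus; dosing: 5.6 µM, single dose; signal: calcium-sensitive Fluo-8 fluorescence; measure: percent inhibition of ATP-evoked calcium rise, normalized to controls; benchmarks: low control ATP plus DMSO, high control DMSO only; replication: one well per compound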
A number is an active result; . = inactive; / = no result shown.

SMILES	OX1R antag-1	GPR7 antagonist	TAAR1 ag	OX1R antag-2	TAAR1 antag	CHO parental Ca
CCCCCOC(=O)C1=C(C)Nc2ncnn2C1c1cccs1 (stereo not drawn)	.	.	.	.	56.6	.
Cc1ccn2c(-c3csc(NCc4ccccc4)n3)c(C)nc2c1	43	.	.	.	.	.
CNS(=O)(=O)c1cc(S(=O)(=O)NC)c2cccc3c2c1NC3=O	.	.	.	66	.	.
CC(C)[C@H](NC(=O)C1CC(=O)N(c2ccc(F)cc2)C1)C(=O)N1CCCCC1 (stereo partly drawn)	.	.	.	.	.	.
CC(NCC(O)COc1ccc(Br)cc1)c1ccccc1 (stereo not drawn)	.	.	43	.	.	.
CN(C)c1ccc(/C=C/C(=O)c2ccc3c(c2)OCO3)cc1	112	/	.	.	.	48
CC1CCN(C(=O)c2ncn3c2C(=O)NC[C@@H]3C)CC1	/	/	.	/	.	/
CC1(c2nnc(-c3cccc(Cl)c3)o2)CC(c2cccc(Cl)c2)=NO1 (stereo not drawn)	.	/	.	.	.	.
O=C(O)CCc1ccc(S(=O)(=O)Nc2cc(C(F)(F)F)ccc2N2CCCC2)cc1	/	/	.	/	.	/
CC1(c2ccc([N+](=O)[O-])cc2)NC(=O)N(CC(=O)Nc2cccnc2Cl)C1=O (stereo not drawn)	.	/	57	.	.	.
CC1CN(C(=O)COC(=O)c2cc([N+](=O)[O-])ccc2Cl)CC(C)O1 (stereo not drawn)	.	.	.	41.0	.	.
NC(=O)c1ccc(C(=O)c2ccc([N+](=O)[O-])cc2)cc1	.	.	.	70.2	.	.
COc1ccc(N=Cc2ccccc2O)cc1	/	/	.	/	.	/
Cc1ccc(C(=O)NCC2CCCN2S(=O)(=O)c2ccc(C)cc2)cc1 (stereo not drawn)	.	/	.	.	.	.
Cc1ccc(C)c(S(=O)(=O)N2CCCCC2CCNC(=O)C(=O)NCc2ccco2)c1 (stereo not drawn)	.	/	.	41	.	.
Cc1ccc(-c2ccccc2[C@@H]2C[C@H]3CN(C)C(=O)[C@]34CCCN24)o1	.	.	.	.	.	.
NCCCC[C@@H]1NC(=O)c2cc([N+](=O)[O-])cc(I)c2SC[C@@H](C(N)=O)NC(=O)[C@H](Cc2ccc(O)cc2)NC1=O	.	.	/	73	/	.
Nc1c(C(=O)O)sc2nc(-c3ccccc3)c3c(c12)CCCC3	.	.	.	.	.	.
COc1ccc(-c2n(Cc3ccccc3)c3ccccc3[n+]2Cc2ccccc2)cc1	.	56.2	.	.	.	.
COc1ccc(-c2cc(C(=O)Nc3cc(S(=O)(=O)N4CCOCC4)ccc3N3CCOCC3)c3ccccc3n2)cc1	.	.	.	.	54	.
O=[N+]([O-])c1ccc(NCCCc2ccccc2)cc1	/	/	.	/	52.4	/
Cc1ccc(NC(=O)NCCN2CCCCC2)cc1	.	.	.	.	.	.
CC(c1ccccc1)N1CC(C(=O)N2CCCC(C(N)=O)C2)CC1=O (stereo not drawn)	.	/	.	.	.	.
COC(=O)c1sccc1-c1ccc(C(=O)Nc2ccccc2)o1	.	.	.	59	.	.
CCOc1ccc(NS(=O)(=O)c2ccc(C(=O)N(C)CC(=O)Nc3cccc(OC)c3)cc2)cc1	/	/	.	/	.	/
SMILES	OX1R antag-1	GPR7 antagonist	TAAR1 ag	OX1R antag-2	TAAR1 antag	CHO parental Ca
C=CCN=C1N[C@@H](c2cccc(C(F)(F)F)c2)C(C(=O)OC)=C(C)N1CC	.	.	.	.	.	.
COC(=O)C1=C(C)N(CC2CC2)C(=NCc2cccc(C(F)(F)F)c2)N[C@H]1c1ccccc1	.	/	/	.	/	.
Cc1ccc(S(=O)(=O)N2CCCC2C(=O)NCc2ccccc2Cl)cc1 (stereo not drawn)	.	.	.	.	.	.
CC(C)n1ncc2c(C(=O)NCCOc3ccccc3F)cc(C3CC3)nc21	.	/	.	.	50	.
O=C(NCCNC(=O)c1cc(OCC(F)(F)F)ccc1OCC(F)(F)F)Nc1cccc(C(F)(F)F)c1	.	21	.	.	.	.
Clc1ccc(Nc2ccc(NCc3ccccc3)nn2)cc1	.	19	.	.	.	.
CC1CC(C)CN(C(=O)COC(=O)c2cc([N+](=O)[O-])ccc2N2CCOCC2)C1 (stereo not drawn)	.	/	.	52.6	.	.
CCOC(=O)Cc1nnc(NC(=O)COc2ccc(C)cc2)s1	.	.	38	.	.	.
COC(=O)C1=C(C)N(Cc2ccc(C(F)(F)F)cc2)C(=NCc2ccccc2C(F)(F)F)NC1c1ccccc1C(F)(F)F (stereo not drawn)	/	/	.	/	.	/
CCCc1cc(=O)oc2cc(OCC(=O)N3CCN(C(=O)C4COc5ccccc5O4)CC3)ccc12 (stereo not drawn)	.	.	.	.	49	.
Cc1cccnc1NC(=O)Nc1cccc2ccccc12	.	.	.	45	.	.
CN(C)c1cccc(/C=C(\C#N)c2ccccc2)c1	.	.	.	.	.	38
Cc1ccccc1-c1cccc([C@@H]2C[C@H]3C(CN2)CON3C)c1 (stereo partly drawn)	/	/	.	/	.	/
CCOc1cc(CNCCN2CCOCC2)ccc1OCc1ccccc1Cl	.	.	.	.	.	.
CC1=CC(=O)C=C(C)C1=NOS(=O)(=O)c1ccccc1	/	40	.	/	52	/
CC(C)CNc1cccc2c1S(=O)(=O)N[C@@H](C)CO2	/	/	.	/	.	/
CN(CC(=O)Nc1ccc(F)c(F)c1)S(=O)(=O)c1cccc2nsnc12	.	.	.	63	.	.
CC(SCC(=O)Nc1ccc(S(=O)(=O)N2CCCCC2)cc1)C(=O)O (stereo not drawn)	.	19	.	.	.	.
O=C(N[C@H](Cc1ccccc1)C(=O)NCc1cccc2ccccc12)[C@H]1O[C@@H](n2ccc(=O)[nH]c2=O)[C@H](O)[C@@H]1O	/	/	.	/	.	/
Nc1[nH]c(C(=O)c2ccc(Br)cc2)c(-c2ccc(Cl)cc2)c1C(=O)NCCc1c[nH]c2ccccc12	/	/	.	/	.	/
Cc1ccccc1CSCCNC(=O)CSCc1ccc([N+](=O)[O-])cc1	.	.	.	.	.	.
CCN(C(=O)CCc1cn(CC)c2ccccc12)c1ccc(Oc2cccnc2)cc1	/	/	.	/	.	/
COc1ccc(Cl)cc1C1=NOC2(CCC2)C(=O)N1Cc1ccc(NC(C)=O)cc1	/	/	.	/	.	/
CCOc1ccc2nc(NC(=O)C34CC5CC(CC(NC(C)=O)(C5)C3)C4)sc2c1	/	.	.	/	.	/

High-throughput results as filed in PubChem.
